Laboratory results taken from the EternaBench riboswitch data.

Tested on: MS2 coat protein
Test: apparent Kd, MS2 coat protein; higher = weaker binding; RNA-MaP array
Summary of the method: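 On an Illumina sequencing chip, sequenced DNA templates served for transcription of the designed RNAs, which were then bound at room temperature by fluorescently labeled MS2 coat protein at 1.5 nM to 3 μM, with or without input ligand. Apparent Kd is the median of the fits to each cluster's binding curve. Only designs measured on at least 10 clusters were kept.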

[1] = designed as: OFF switch for flavin mononucleotide, no ligand
[2] = ligand present: flavin mononucleotide, designed as: OFF switch for flavin mononucleotide
[3] = designed as: ON switch for flavin mononucleotide, no ligand
[4] = ligand present: flavin mononucleotide, designed as: ON switch for flavin mononucleotide

Sequence	apparent Kd [1] [nM]	apparent Kd [2] [nM]	apparent Kd [3] [nM]	apparent Kd [4] [nM]	further results
AUUAUGUAAGGAUAUCGAGAAAUAAAGAAUCUAGUCAGCCACGAGAAGGAACAUGAGGAUCACCCAUGUGGAUA	13.8	12.2	–	–	–
GGUUGACCUGAGGAACAUGAGGAUCACCCAUGUGUUAGCGGAAAGGAUAUUCGAUUGCACGUUAAGAAGAAGGUUCCAACGUUA	–	–	14.4	15.8	–
GAUGACUUAGGAUAUCAAAUUCUCGACAUGAGGAUCACCCAUGUGUAUCCGCCAGGUUAGUGAGAAGGAAGUUGGA	91.3	77.8	–	–	–
UAAAACAUGAGGAUCACCCAUGUAUUGAGUCGAGGACCGGUACGGCCGCCACUCGGCAAUAAUAACGACGCAUAGCAUGUAGGAA	–	–	–	–	apparent Kd (designed as: ON switch for tryptophan, no ligand): 12.7 nM; apparent Kd (ligand present: tryptophan, designed as: ON switch for tryptophan): 14.5 nM
UACUCGACUUAGAAGGGUUUGUGGACAGCCAGUGGCGUGCGUACAUGAGGAUCACCCAUGUCUCAACAGGAUAUAAGCAUUAGC	35	27	–	–	–
UCAGUUCAAGGAUAUACAUGAGGAUCACCCAUGUACCGCAAUGUAGAAAAGUGACGUAGUAGAAGGUGAAACGA	23.6	21	–	–	–
AAAUAAGAGGAGAAGGGCAAAAUGUCGAACCGAGCAGGAUAUCCACAGAACAUGAGGAUCACCCAUGUGGUCAAACAGUACAAA	–	–	54.4	39	–
GGUACCGCGGUGAGGAUAUCCUGCGUUUGGCAGCUGGAGAAGGCACAUGAGGAUCACCCAUGUAAAGAGAAUGC	10.5	16.2	–	–	–
CCUUAGAUACAUGAGGAUCACCCAUGUCACCAGCAACCUGACGAGGAUAUAUAGGCCAAAUAACUAUAGAAGGCGUUGACCCAA	–	–	20.5	12.4	–
AUGAAACAUGAGGAUCACCCAUGUGAGGAUAUGGUCUCGAACAAAAUACAAACACCAUCCAGAAGGCACAUGAA	29.8	27.7	–	–	–
UCUUCGUUGGCGUCACAAUUCAUGCAAUGCCGAGGACCGGUACGGCCGCCACUCGGACUAAUACAUGAGGAUCACCCAUGUCGUG	–	–	–	–	apparent Kd (designed as: OFF switch for tryptophan, no ligand): 123 nM; apparent Kd (ligand present: tryptophan, designed as: OFF switch for tryptophan): 102 nM
GCAGUCCUCCGAGGAUAUAUGACAAUUGACGUGAGAUGUUAGCACAUGAGGAUCACCCAUGUUUUAUAGAAGGCGGGAUAGGUU	–	–	20.5	18.3	–
CUGGUUGUCAAAGGAUAUAAACGAUCACAUGAGGAUCACCCAUGUCUCCCUAUGUUAAUAAGCGCUUAGAAGGUUGAGCCAGCC	31.3	34.4	–	–	–
GGUGUUCCUCUAGGAUAUAGCGAUACAUGAGGAUCACCCAUGUUACUCCAGCGCGGCGGAUCGCUCUAGAAGGAGACAUAGCCA	75.1	53.4	–	–	–
UAAAUCUUACAACACAUGAGGAUCACCCAUGUACGGGCGGGAUAGGAUAUCGAAAUGGUCUCAAACGAGAAGGAUCCUUCUUAU	–	–	46.7	27.8	–
AAUUUUAUGAAAGGAUAUGUGUGCUGGUCCAUCACAGAAGGUUCAAGGAGAUGGAUAUAACGACAUGAGGAUCACCCAUGUGCU	–	–	32	22.1	–
GUGAAACAUGAGGAUCACCCAUGUUAGGAUAUAACGCGACGGCAGGGAUCUGCGCUACUUAGAAGGAACGGGAC	11.5	9.73	–	–	–
GAACGUAGAGGAUAUACGACAAUGCACUGAUCGACGAGUACACAUGAGGAUCACCCAUGUAGAAGGCUAGGAAU	7.28	6.45	–	–	–
CGUCUAGUUGAGAAGGAUUCGGCGUCGGUCAUGUUAAUCUGGAAACAUGAGGAUCACCCAUGUCAAUAGGAUAUCAGGGCACUA	11.2	12.8	–	–	–
GUCUUGUAAGGAUAUGAUCAGUAGGAAAGAUGGCAGCAUCAUCAGAAGGUACAUGAGGAUCACCCAUGUUGUGA	17	22.9	–	–	–
AGAAAUGUAUUAGGAUAUUGGCGCGUAUUACGACAAGAAGGAAUACAUGAGGAUCACCCAUGUAACCCGCUCCGCGGUCCAUGG	101	64.3	–	–	–
CCUUAAGCAUAAGGAUAUAAGUUUUGACUAAGUUUAGAAGGUAUGCUUGCAAGAUCCGGCAAUAACAUGAGGAUCACCCAUGUG	27.6	21.3	–	–	–
CGCACACAGCAACCAAAAUAAACAUGAGGAUCACCCAUGUCACAGGAUAUGGCGAACCCAGGCGACCAGAAGGGUGUAAACACA	–	–	26.6	18.6	–
AACGACAUGAGGAUCACCCAUGUAUACGACCGAAGUGUACGGUAGGAUAUCGACAGCAUAGAUAACGAGAAGGACCCUUUUGGA	–	–	18.1	11.8	–
AUCAAUCUAGGAUAUACAUGAGGAUCACCCAUGUCUUCAACCAAGGGCUCCACGACCUGUAGAAGGAGACAAAA	27	22	–	–	–
UCACAACUAGGAUAUUUAGUGCUAUACAUGAGGAUCACCCAUGUCGUGUGCACUAGUACGAAAGAAGGAGUUAUCG	5.09	5.21	–	–	–
